The record followed here is ChEMBL document CHEMBL1124400, “Synthesis and evaluation of antileukemic activity of 5-thienyl- or 5-(2-furyl)-2,3-dihydro-6,7-bis(hydroxymethyl)-1H-pyrrolizine bis(alkylcarbamates) and derivatives” (J Med Chem, 1989).

Several values for one entry are separate records, joined by “and”; a condition that tells them apart may be missing. Equal entries are not always repeated.

The subject of data set [1] is Mus musculus. Put plainly: MST of mitomycin 2 mg/kg treated group x 100/MST of untreated control group at a dose of 50 mg/kg in L1210 leukemic mice. In kind it is functional. In a few lines:
(§1)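 Reference group of 8 B6D2F1 mice bearing ip-grafted 10⁵ L1210 cells (day 0), given mitomycin 2 mg/kg in distilled water ip on days 1, 5 and 9. Controls were 12 mice given vehicle only. Mortality was followed daily with autopsy. Ref I = mitomycin-group MST × 100/control MST, run alongside each test experiment.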

Data set [2] is described as follows: Ratio, I x 100/ref I at a dose of 100 mg/kg in L1210 leukemic mice. Format: functional. In a few lines:
(§2)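 Male B6D2F1 mice, 3 months old, received 10^5 L1210 cells ip on day 0. Dosing was ip on days 1, 5 and 9 in 20% aqueous Tween 80, 0.1–0.2 mL per 20 g, with 8 mice per group. There were 12 vehicle controls and 8 mice given mitomycin 2 mg/kg ip in water. Daily mortality was recorded, with autopsies. Ratio = treated-group MST ×100/reference-group MST; Wilcoxon, p<0.05.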

Data set [3] deals with Mus musculus. Description: Median survival time of treated group / untreated group, when 50 mg/kg compound is administered intraperitoneally in L1210 leukemic mice. In kind it is functional. The note with it: route intraperitoneal. In a few lines:
(§3)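 Male 3-month-old B6D2F1 mice, 10⁵ L1210 cells ip on day 0. Compound was given ip on days 1, 5 and 9 in aqueous 20% Tween 80 (0.1–0.2 mL per 20 g), 8 mice per group. Twelve vehicle controls. Daily mortality with autopsy to assign leukemic versus toxic death. I = treated MST × 100/control MST. Wilcoxon test, p < 0.05; active if I > 125 and p < 0.05.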

Data set [4] deals with Mus musculus. Description: MST of mitomycin 2 mg/kg treated group x 100/MST of untreated control group at a dose of 100 mg/kg in L1210 leukemic mice. In kind it is functional. In a few lines: as §1
The subject of data set [5] is Mus musculus. Description: Median survival time of treated group / untreated group, when 100 mg/kg compound is administered intraperitoneally in L1210 leukemic mice. Format: functional. The note with it: route intraperitoneal. In a few lines: as §3
In data set [6] the test system is Mus musculus. Description: Median survival time of treated group / untreated group, when 20 mg/kg compound is administered intraperitoneally in L1210 leukemic mice. Format: functional. As to conditions: route intraperitoneal. The procedure, abridged: as §3
In data set [7] the test system is Mus musculus. Put plainly: MST of mitomycin 2 mg/kg treated group x 100/MST of untreated control group at a dose of 20 mg/kg in L1210 leukemic mice. In kind it is functional. In a few lines: as §1
Data set [8] in a line: Ratio, I x 100/ref I at a dose of 20 mg/kg in L1210 leukemic mice. In kind it is functional. In a few lines:
as §2

Data set [9] can be described thus: Lethal dose in L1210 leukemic mice, by administering compound intraperitoneally. In kind it is toxicity, organism-based. The note with it: mouse, in vivo, ip. The procedure, abridged: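 Male B6D2F1 mice (3 months old) received 10⁵ L1210 leukemia cells ip on day 0. One day later they were given compound ip. Mortality was recorded daily for 9 days and the acute LD50 expressed in mg/kg.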

A short description of data set [10]: Ratio, I x 100/ref I at a dose of 50 mg/kg in L1210 leukemic mice. In kind it is functional. The procedure, abridged:
as §2

Data set [11] concerns Mus musculus. Description: Median survival time of treated group / untreated group, when 30 mg/kg compound is administered intraperitoneally in L1210 leukemic mice. In kind it is functional. As to conditions: route intraperitoneal. The procedure, abridged:
as §3

The subject of data set [12] is Mus musculus. Description: Median survival time of treated group / untreated group, when 15 mg/kg compound is administered intraperitoneally in L1210 leukemic mice. Format: functional. The note with it: route intraperitoneal. In a few lines: as §3
A short description of data set [13]: Ratio, I x 100/ref I at a dose of 15 mg/kg in L1210 leukemic mice. Format: functional. The procedure, abridged:
as §2

The test system of data set [14] is Mus musculus. Put plainly: MST of mitomycin 2 mg/kg treated group x 100/MST of untreated control group at a dose of 30 mg/kg in L1210 leukemic mice. Format: functional. The procedure, abridged: as §1
The subject of data set [15] is Mus musculus. Put plainly: Median survival time of treated group / untreated group, when 50 mg/kg compound administered intraperitoneally in L1210 leukemic mice. Format: functional. The note with it: route intraperitoneal. The procedure, abridged: as §3
Data set [16] has as its system Mus musculus. Description: MST of mitomycin 2 mg/kg treated group x 100/MST of untreated control group at a dose of 15 mg/kg in L1210 leukemic mice. Format: functional. In a few lines: as §1
The nature of data set [17]: Ratio, I x 100/ref I at a dose of 30 mg/kg in L1210 leukemic mice. In kind it is functional. In a few lines: as §2
Data set [18] is described as follows: Ratio, I x 100/ref I at a dose of 10 mg/kg in L1210 leukemic mice. In kind it is functional. In a few lines:
as §2

The subject of data set [19] is Mus musculus. Put plainly: MST of mitomycin 2 mg/kg treated group x 100/MST of untreated control group at a dose of 10 mg/kg in L1210 leukemic mice. Format: functional. The procedure, abridged:
as §1

Data set [20] in a line: Ratio, I x 100/ref I at a dose of 4 mg/kg in L1210 leukemic mice. Format: functional. In a few lines: as §2
In data set [21] the test system is Mus musculus. Description: Median survival time of treated group / untreated group, when 10 mg/kg compound is administered intraperitoneally in L1210 leukemic mice. Format: functional. The note with it: route intraperitoneal. In a few lines:
as §3

The test system of data set [22] is Mus musculus. Put plainly: MST of mitomycin 2 mg/kg treated group x 100/MST of untreated control group at a dose of 4 mg/kg in L1210 leukemic mice. In kind it is functional. In a few lines: as §1
In data set [23] the test system is Mus musculus. Put plainly: Median survival time of treated group / untreated group, when 4 mg/kg compound is administered intraperitoneally in L1210 leukemic mice. Format: functional. The note with it: route intraperitoneal. The procedure, abridged:
as §3

Regarding `CNC(=O)OCc1c(COC(=O)NC)c(-c2ccco2)n2c1CCC2`, the “Ref I oncostatic index” value in the data set with Mus musculus [1] worked out at 117; in the data set with Mus musculus [4], 125; in the data set on Mus musculus [7], 117. In addition, the Ratio in data set [2] is 80; in data set [8] it was 86; in [10], 92. Besides, the values for the Oncostatic index in the data set with Mus musculus [3], in the data set with Mus musculus [5] and in the data set with Mus musculus [6] were 108, 100 and 100, respectively. The compound also returned an LD50 in data set [9] of over 150 mg/kg.

In the case of `CC(=O)OCc1c(COC(C)=O)c(-c2cccs2)n2c1CCC2`, the “Ref I oncostatic index” value in the data set with Mus musculus [1] was 136; with Mus musculus [4], 125; with Mus musculus [14], 140; in the data set on Mus musculus [16] it was 121. Also, the Ratio in data set [2] amounted to 80; in [13] it was 83; in [10], 92; in [17] it was 86. The Oncostatic index in the data set on Mus musculus [11] is 114 and 100; with Mus musculus [12], 100; with Mus musculus [15], 117. For the same compound, in [9], the LD50 was determined as 80 mg/kg.

As to `CC(C)NC(=O)OCc1c(COC(=O)NC(C)C)c(-c2cccs2)n2c1CCC2`, the Ratio in data set [18] stood at 79; in data set [20] it was 66; in [13], 90. The Oncostatic index was 125 with Mus musculus [12], 129 in the data set on Mus musculus [21] and 108 in the data set on Mus musculus [23]. Moreover, the “Ref I oncostatic index” value was found to be 163 with Mus musculus [19], 164 with Mus musculus [22] and 139 with Mus musculus [16]. The same compound displayed an LD50 in data set [9] of 35 mg/kg.

As usually defined, the LD50 is the dose at which mortality reaches 50%. Low values mean a more toxic substance, high ones a less toxic substance.
